Assay results from PMC3810942 (FEBS letters, 2013).
“Also recorded” adds a separate entry of the source.

Experiments:
[1] = molecular target: T1, Trypsin (Bos taurus, UniProt P00760); assay: Selectivity assay with trypsin; format: biochemical
T1 sequence (P00760 24-246): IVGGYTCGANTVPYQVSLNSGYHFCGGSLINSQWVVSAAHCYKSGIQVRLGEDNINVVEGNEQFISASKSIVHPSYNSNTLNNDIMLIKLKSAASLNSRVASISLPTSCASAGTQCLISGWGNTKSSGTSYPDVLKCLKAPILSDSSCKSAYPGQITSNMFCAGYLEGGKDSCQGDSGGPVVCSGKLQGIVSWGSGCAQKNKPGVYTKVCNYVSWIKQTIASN
Method in brief: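 TPCK-treated trypsin was exposed to increasing compound at 21°C in 25 mM HEPES with 1 mM CaCl₂. Substrate hydrolysis was tracked as fluorescence increase (ex 496/em 523 nm). Rates were normalized to the no-inhibitor rate and expressed as % activity.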

[2] = molecular target: T2, AVP-pVIc complexes (Human adenovirus C serotype 2, UniProt P03252); assay: Inhibition of AVP-pVIc complexes, fluorogenic substrate assay; format: biochemical, adenovirus serotype 2
[3] = molecular target: AVP (adenovirus proteinase) (Human adenovirus C serotype 2, UniProt P03252); assay: Inhibition of AVP; format: biochemical, adenovirus serotype 2
Method in brief: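 Purified adenovirus type 2 AVP was pre-incubated 9 min at 21°C with varied compound in 5 mM NaCl, 20 mM Tris-HCl pH 8, 0.025% DDM, 0.1 mM DTT. pVIc was then added to 20 μM for another 9 min. Rates with 5 μM (Cbz-Leu-Arg-Gly-Gly-NH)₂-Rhodamine were read every 10 s (ex 496/em 523 nm). IC50 came from a four-parameter logistic fit of initial rates.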

[4] = molecular target: T3, Papain (Carica papaya, UniProt P00784); assay: Selectivity assay with papain; format: biochemical
T3 sequence (P00784 134-345): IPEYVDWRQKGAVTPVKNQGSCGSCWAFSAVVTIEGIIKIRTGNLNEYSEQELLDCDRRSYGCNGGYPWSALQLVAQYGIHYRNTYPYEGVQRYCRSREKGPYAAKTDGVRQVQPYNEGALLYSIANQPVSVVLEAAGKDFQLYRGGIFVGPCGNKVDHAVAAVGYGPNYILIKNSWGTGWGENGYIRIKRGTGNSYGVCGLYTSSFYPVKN
Method in brief: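 Papain was incubated with increasing compound for 10 min at 21°C in 25 mM sodium acetate with 1 mM DTT. Hydrolysis of the fluorogenic substrate was followed over time (ex 496/em 523 nm). Rates were normalized to the rate without inhibitor and reported as % activity.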

[5] = test system: AVP and AVP-pVIc complexes; assay: Coarse screening of structural derivatives for enzyme inhibitors; format: biochemical, adenovirus serotype 2; details: 40 μM compound, 150 mM NaCl, 0.3 μM enzyme
Method in brief: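 AVP (adenovirus type 2, E. coli-expressed) or AVP-pVIc complexes (75 μM each, overnight at 4°C with 20 mM β-mercaptoethanol) were pre-incubated 9 min at 21°C with compound from 10 mM DMSO stock. Buffer was 20 mM Tris-HCl pH 8, 0.025% DDM, 0.1 mM DTT. For AVP, 40 μM pVIc was then added for 9 min more. Initial rates with 5 μM (Cbz-Leu-Arg-Gly-Gly-NH)₂-Rhodamine (ex 496/em 523 nm) were normalized to the no-inhibitor rate.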

[6] = molecular target: T2, AVP-pVIc complexes; assay: Competitive inhibition of AVP-pVIc complexes; format: biochemical, adenovirus serotype 2
[7] = molecular target: AVP (Human adenovirus C serotype 2, UniProt P03252); assay: Mixed inhibition of AVP; format: biochemical, adenovirus serotype 2
[8] = molecular target: Adenovirus proteinase (AVP) (Human adenovirus 2) (UniProt P03252); details: cited from earlier work
[9] = 20 pM trypsin, 10 min, pH 7.5, 10 μM (Ile-Pro-Arg-NH)2-Rhodamine
[10] = 0.18 μM papain, pH 5, 10 μM (Phe-Arg-NH)2-Rhodamine
[11] = best fitting model, SigmaPlot Kinetic Module
[12] = concentrations 50-fold higher than that inhibiting AVP or AVP-pVIc by more than 90%

T2 sequence (P03252 whole entry, one chain of several): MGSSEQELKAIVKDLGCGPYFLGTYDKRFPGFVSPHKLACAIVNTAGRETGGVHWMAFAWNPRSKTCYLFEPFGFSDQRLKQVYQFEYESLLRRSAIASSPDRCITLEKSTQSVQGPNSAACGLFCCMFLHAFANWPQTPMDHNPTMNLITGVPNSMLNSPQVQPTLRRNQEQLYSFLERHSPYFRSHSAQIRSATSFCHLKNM
AVP, sequence (P03252 whole entry): as the sequence (P03252 whole entry, one chain of several) above
AVP (adenovirus proteinase), sequence (P03252 whole entry): as the sequence (P03252 whole entry, one chain of several) above
pVIc, sequence (P03274 whole entry, looked up): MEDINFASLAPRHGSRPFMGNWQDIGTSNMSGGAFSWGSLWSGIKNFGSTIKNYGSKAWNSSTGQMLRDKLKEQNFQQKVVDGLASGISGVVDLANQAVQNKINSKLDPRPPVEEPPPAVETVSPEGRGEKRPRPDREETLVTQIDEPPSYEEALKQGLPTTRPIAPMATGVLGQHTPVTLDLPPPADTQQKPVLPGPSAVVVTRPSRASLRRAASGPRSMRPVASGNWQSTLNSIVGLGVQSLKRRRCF
Adenovirus proteinase (AVP) (Human adenovirus 2), sequence (P03252 whole entry): as the sequence (P03252 whole entry, one chain of several) above

Molecule	Inhibition of trypsin [1, 9]	IC50 [2]	IC50 [3]	Inhibition of papain [4, 10]	Inhibition in coarse screen [5]	further results
O=C1CN2CCN(CC2)CC(=O)Nc2ccc(cc2)S(=O)(=O)c2ccc(cc2)NC(=O)CN2CCN(CC2)CC(=O)Nc2ccc(cc2)S(=O)(=O)c2ccc(cc2)N1 [NSC 36806, 2,21-dithia-7,10,13,16,26,29,32,35-octaazaheptacyclo[34.2.2.23,6.210,13.217, 20.222,25.229,32]pentaconta-1(38),3,5,17,19,22,24,36,39,43,45,49-dodecaene-8,15,27,34-tetrone 2,2,21,21-tetraoxide]	did not inhibit	18000 nM	–	–	–	–
CC(C)CCN(CCC(C)C)CC(=O)Nc1ccc(S(=O)(=O)c2ccc(NC(=O)CN(CCC(C)C)CCC(C)C)cc2)cc1 [NSC 37248, 2-[bis(3-methylbutyl)amino]-N-[4-[4-[[2-[bis(3-methylbutyl)amino]acetyl]amino]phenyl]sulfonylphenyl]acetamide]	No Inhibition	2100 nM	880 nM	No Inhibition	inhibit either the activation of AVP or the activity of AVP-pVIc complexes; also recorded: effective inhibitors	–
O=C(CN(C1CCCCC1)C1CCCCC1)Nc1ccc(S(=O)(=O)c2ccc(NC(=O)CN(C3CCCCC3)C3CCCCC3)cc2)cc1 [NSC 37249, 2-(dicyclohexylamino)-N-[4-[4-[[2-(dicyclohexylamino)acetyl]amino]phenyl]sulfonylphenyl]acetamide]	No Inhibition	490 nM	140 nM	No Inhibition	inhibit either the activation of AVP or the activity of AVP-pVIc complexes; also recorded: effective inhibitors	Ki ([6]; Ki AVP:pVIc, competitive inhibition model, substrate 2.5-20 μM): 403 nM; Type of inhibition, AVP-pVIc complexes [6, 11]: Competitive Inhibition; also recorded: competitive inhibitor; Inhibition of trypsin [1, 12]: did not inhibit; Inhibition of trypsin ([1]; concentrations up to 18 μM): no inhibition was observed; Inhibition of papain [4, 12]: did not inhibit; Inhibition of papain ([4]; concentrations up to 50-fold the Ki for AVP): no inhibition was observed; Ki [7]: 150 nM; Type of inhibition, AVP [7, 11]: Mixed Inhibition
CC1COCC(C)N1CC(=O)Nc1ccc(S(=O)(=O)c2ccc(NC(=O)CN3C(C)COCC3C)cc2)cc1 (centres unmarked) [NSC 106702, 2-(3,5-dimethylmorpholin-4-yl)-N-[4-[4-[[2-(3,5-dimethylmorpholin-4-yl)acetyl]amino]phenyl]sulfonylphenyl] acetamide]	–	–	–	–	inhibit either the activation of AVP or the activity of AVP-pVIc complexes	–
O=C(Nc1ccc(S(=O)(=O)c2ccc(NC(=O)C(F)(F)N3CCOCC3)cc2)cc1)C(F)(F)N1CCOCC1 [NSC 106721, N-[4-[4-[(2,2-difluoro-2-morpholin-4-ylacetyl)amino]phenyl]sulfonylphenyl]-2,2-difluoro-2-morpholin-4-ylacetamide]	–	–	–	–	inhibit either the activation of AVP or the activity of AVP-pVIc complexes	–
pVIc (from UniProt P03274)	–	–	–	–	–	Kd [8]: 4400 nM
